Measured values from different studies.
Lines come from different studies, so protocols differ.

Br.Cc1ccc(Sc2ccccc2N2CCNCC2)c(C)c1  Cmax (human; plasma; oral; 20 mg; multiple doses, steady state, healthy volunteers): 33 ng/mL
Nc1cc(C(F)(F)F)c(-c2cc(N3CCOCC3)nc(N3CCOCC3)n2)cn1  Cmax (human; plasma; oral; 25 mg/day; patients): 289 ng/mL
O=C(Nc1c(Cl)cncc1Cl)c1ccc(OC(F)F)c(OCC2CC2)c1  Cmax (human; plasma; oral; 0.5 mg; single dose, fasted): 12.5 ng/mL
COc1cc(C(=O)NC2CCN(C)CC2)c(F)cc1Nc1ncc(C(F)(F)F)c(Oc2cccc3c2C(=O)N(C)C3)n1  Cmax (human; plasma; oral; 50 mg; multiple doses, once daily, steady state, patients): 430 nM
Cc1nc(Nc2ncc(C(=O)Nc3c(C)cccc3Cl)s2)cc(N2CCN(CCO)CC2)n1  Cmax (human; plasma; oral; 65 mg/m²; multiple doses, twice daily, steady state, patients): 168 ng/mL
COc1ccc([C@@H]2CN(C(=O)[C@@H](O)CO)C[C@@]2(C)[C@@H](C)O)cc1OC1CN(c2ccc(C)cn2)C1  Cmax (human; plasma; oral; 10 mg; single dose, healthy volunteers): 319 ng/mL
CC(C)(Sc1ccncc1-c1ccc(C#N)c2ccccc12)C(=O)O  Cmax (male human; plasma; oral; 40 mg; single dose, fasted, healthy volunteers): 760 ng/mL
CC(C)(C(=O)N1CCOc2c(C#N)cncc2C1)C(F)F  Cmax (human; plasma; oral; 10 mg; single dose, fasted, healthy volunteers): 116 ng/mL
Cn1cc(-c2ccc(S(=O)(=O)[C@@H]3C[C@@H](C(=O)NC4(C#N)CC4)N(C(=O)C4(C(F)(F)F)CC4)C3)c(C(F)(F)F)c2)cn1  Cmax (human; plasma; oral; 10 mg; single dose, fasted, healthy volunteers): 81.3 ng/mL
C#Cc1cccc(Nc2ncnc3cc(OCCOC)c(OCCOC)cc23)c1  Cmax (human; plasma; oral; 100 mg; patients): 1820 nM
COCCOc1cnc2ccn([C@H](C)c3nnc4c(F)cc(-c5cnn(C)c5)cn34)c(=O)c2c1  Cmax (human; plasma; oral; 50 mg; multiple doses, once daily, patients): 730 ng/mL
CCc1nc2c(C)cc(N3CCN(CC(=O)N4CC(O)C4)CC3)cn2c1N(C)c1nc(-c2ccc(F)cc2)c(C#N)s1  Cmax (human; plasma; oral; 60 mg; single dose, fed, healthy volunteers): 600 ng/mL
CO[C@@H]1[C@H](OC(=O)N2CC(CCN3CCOCC3)C2)CC[C@]2(CO2)[C@H]1[C@@]1(C)O[C@@H]1CC=C(C)C  Cmax (human; plasma; subcutaneous; 4.8 mg; single dose, healthy volunteers): 18.7 ng/mL
N#CN1C[C@H](n2nc(-c3ccc(Oc4ccc(Cl)cn4)cc3)c(C(N)=O)c2N)CCC12CC2  Cmax (human; plasma; oral; 600 mg; single dose, fasted): 1120 ng/mL
CCOc1cc2ncc(C#N)c(Nc3ccc(OCc4ccccn4)c(Cl)c3)c2cc1NC(=O)/C=C/[C@H]1CCCN1C  Cmax (human; plasma; oral; 80 mg; single dose): 26.5 ng/mL
CS(=O)(=O)CCNCc1ccc(-c2ccc3ncnc(Nc4ccc(OCc5cccc(F)c5)c(Cl)c4)c3c2)o1  Cmax (human; serum; oral; 1250 mg; single dose): 910 ng/mL
CO[C@H]1CC[C@H](N2C(=O)CNc3ncc(-c4ccc(C(C)(C)O)nc4)nc32)CC1  Cmax (human; plasma; oral; 60 mg; multiple doses, patients): 480 ng/mL
CC(C)n1cc(C#N)c2cc(-n3cc(C(=O)O)cn3)ccc21  Cmax (human; plasma; oral; 400 mg; single dose, fasted, healthy volunteers): 14700 ng/mL
CCO[C@H]1CCN(Cc2c(OC)cc(C)c3[nH]ccc23)[C@H](c2ccc(C(=O)O)cc2)C1  Cmax (human; plasma; oral; 25 mg; multiple doses, twice daily, patients): 1450 ng/mL
FC(F)(F)c1ccc(CNc2ccc(Cc3c[nH]c4ncc(Cl)cc34)cn2)cn1  Cmax (human; plasma; oral; 800 mg; multiple doses, patients): 6780 ng/mL
CCn1c(=O)c(-c2cc(NC(=O)Nc3ccccc3)c(F)cc2Br)cc2cnc(NC)cc21  Cmax (human; plasma; oral; 200 mg; single dose, patients): 525 ng/mL
CC(C)(O)c1ccccc1-c1ccc2[nH]c(/C=C/c3ccc(C(F)(F)F)cc3)nc2c1  Cmax (male human; plasma; oral; 225 mg; single dose, fasted, healthy volunteers): 525 ng/mL
Oc1cc(O)c2c(c1)O[C@@H](c1ccc(O)c(O)c1)[C@@H](O)C2  Cmax (human; plasma; oral; 100 mg; single dose): 3.6 ng/mL
Cn1c(=O)oc2ccc(-c3ccc(C[C@@H](C#N)NC(=O)[C@@H]4CNCCCO4)cc3)cc21  Cmax (male human; plasma; oral; 35 mg; single dose, healthy volunteers): 668 nM
FC(F)(F)c1ccc(CNc2ccc(Cc3c[nH]c4ncc(Cl)cc34)cn2)cn1  Cmax (human; plasma; oral; 600 mg; single dose, fasted, healthy volunteers): 4220 ng/mL
CO[C@H]1/C=C\C=C(/C)C(=O)NC2=CC(=O)C(NCCN(C)C)=C(C[C@@H](C)C[C@H](OC)[C@H](O)[C@@H](C)/C=C(\C)[C@@H]1OC(N)=O)C2=O  Cmax (human; plasma; intravenous; 12 mg/m²; patients, infusion): 196 ng/mL
C[C@@]1(c2cc(NC(=O)c3ccc(C#N)cn3)ccc2F)C=CSC(N)=N1  Cmax (human; plasma; oral; 30 mg; single dose): 148 ng/mL
NC(=O)c1cnc2[nH]ccc2c1N[C@@H]1[C@@H]2CC3C[C@H]1C[C@@](O)(C3)C2  Cmax (human; plasma; oral; 100 mg twice daily; multiple doses, patients): 256 ng/mL
Cc1ccc(C(=O)N(CCCN)[C@@H](c2oc3cc(Cl)ccc3c(=O)c2Cc2ccccc2)C(C)C)cc1  Cmax (human; plasma; intravenous; 6 mg/m²; single dose, patients, infusion): 817 ng/mL
